The RNAGym collection of RNA variant scans (doi:10.1126/science.aae0568)
Fewer inactive variants are shown than the library holds.

B1: tRNA (parent)
chain: GUUCCGUUGGCGUAAUGGUAACGCGUCUCCCUCCUAAGGAGAAGACUGCGGGUUCGAGUCCCGUACGGAACG

Variants of: B1
Test: yeast fitness relative to wild type (ratio to wild type); higher = fitter; tRNA-Arg(CCU), competitive growth, 37 C, YPD
How it was run: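 The tRNA-Arg(CCU) gene variants were made by chemical synthesis with a 3% per-site mutation rate at 69 sites and inserted at the native genomic locus of Saccharomyces cerevisiae. After pooling, the strains were competed in YPD at 37°C for 24 hours in six parallel replicates. Gene amplicons from the start population and each end population were read by 100-nucleotide paired-end sequencing, and Darwinian fitness relative to wild type was taken from genotype frequency changes. Genotypes needed ≥ 100 starting reads, and estimates < 0.5 were set to 0.5.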

Compared with GUUCCGUUGGCGUAAUGGUAACGCCUCUCCCUCCUAAGGAGAAGACUGCGGGUUUGAGUCCCGUACGGUACG [G25C C55U A69U], GUUCCGUUGGCGUAAUGGUAACGCCUCUCCCUCCUAAGAAGAAGACUGCGGGUUCGACUCCCGUACGGAACG [G25C G39A G58C] is higher in yeast fitness: 0.609 for the first, 0.663 for the second.

Compared with GUUCCGUUGGCGUAAUGGUAACGCCUCUCCCUCCUAAGGAGAAAACUGCGGGUUCGAGUCCCGUACGGAACG [G25C G44A], GUUCCGUUGGCGUAAUGGUAACGCCUCUCCCUCCUAAGGAGAAGACUGCGAGUUCGAGUCCCGUGCGGAACG [G25C G51A A65G] is lower in yeast fitness: 0.97 for the first, 0.742 for the second.

Compared with GUUCCGUUGGCGUAAUGGUAACGCCUCUCCCUCCUAAGGAGAAGACUACGGGUUCGAGUCCCGUACGGAACG [G25C G48A], GUUCCGUUGGCGUAAUGGUAACGCCUCUCCCUCCUAAGAAGAAGACUGCGGGUUCGAGUCCCGUACGGAACG [G25C G39A] is lower in yeast fitness: 0.951 for the first, 0.787 for the second.

First: GUUCCGUUGGCGUAAUGGUAACGCCUCUCCCUCCUAAGCAGAAGACUGCGGCUUCGACUCCCGUACGGAACG [G25C G39C G52C G58C]
Second: GUUCCGUUGGCGUAAUGGUAACGCCUCUCCCUCCUAAGGAGAAGACUGCGGGUUCGAGUCACGUACGGAACG [G25C C61A]
The yeast fitness of the first is lower: ≤ 0.5 for the first, 0.75 for the second.

Compared with GUUCCGUUGGCGUAAUGGUAACGCCUCUCCCUCCUAAGGAGAAGACUGCGGGUUCGAGUCCGGUACGGAACG [G25C C62G], GUUCCGUUGGCGUAAUGGUAACGCCUCUCCCUCCUAAAGAGAAGACUGCGGGUUCGAGUCCCGUACGGAACG [G25C G38A] is higher in yeast fitness: 0.877 for the first, 0.951 for the second.

First: GUUCCGUUGGCGUAAUGGUAACGCCUCUCCCUCCUAACGAGAAGACUGUGGGUUCGUGUCCCGUAAGGAACG [G25C G38C C49U A57U C66A]
Second: GUUCCGUUGGCGUAAUGGUAACGCCUCUCCCUCCUAAGGAGAAGACUGCGGGUUUGAGUCCCGUACGGAACG [G25C C55U]
The yeast fitness of the first is lower: 0.571 for the first, 0.916 for the second.

Compared with GUUCCGUUGGCGUAAUGGUAACGCCUCUCCCUCCUAAGGAGAAGACUGCGGGUUCGACUCCCGUUCGGAACG [G25C G58C A65U], GUUCCGUUGGCGUAAUGGUAACGCCUCUCCCUCCUAAGGAGAAGACUGCGAGUUCGAGUCCCGUACGGAACG [G25C G51A] is higher in yeast fitness: 0.928 for the first, 1.01 for the second.

First: GUUCCGUUGGCGUAAUGGUAACGCCUCUCCCUCCUAAGGAGAAGACUACGGGUUCGAGUCCCGUACGAAACG [G25C G48A G68A]
Second: GUUCCGUUGGCGUAAUGGUAACGCCUCUCCCUCCUAAGGAGAAGACUGCCGGUUCAAAUCCCGUACGGAACG [G25C G50C G56A G58A]
The yeast fitness of the first is higher: 0.564 for the first, ≤ 0.5 for the second.

Going from GUUCCGUUGGCGUAAUGGUAACGCCUCUCCCUCCUAAGGAGAAGACUGCGGGUUCGAGUCCCAUACGGAACG [G25C G63A] to GUUCCGUUGGCGUAAUGGUAACGCCUCUCCCUCCUAAGGAGAAGACUGUGGGUGCGAGUCCCGUACGGAACG [G25C C49U U54G], the yeast fitness falls from 0.955 to 0.58.

Compared with GUUCCGUUGGCGUAAUGGUAACGCCUCUCCCUCCUAAGGAGAAGACUGCGGGUUCGAGUCCCGUAAGGAACG [G25C C66A], GUUCCGUUGGCGUAAUGGUAACGCCUCUCCCUCCUAAGGAGAAGACUGCGGGUUCGAGUCCCGUAGGGAACG [G25C C66G] is lower in yeast fitness: 0.677 for the first, 0.639 for the second.

Going from GUUCCGUUGGCGUAAUGGUAACGCCUCUCCCUCCUAAGGAGAAGACUGCGGGUUCGAGUCCCGUAUGGAACG [G25C C66U] to GUUCCGUUGGCGUAAUGGUAACGCCUCUCCCUCCUAAGGAGAAGACUGCGGGUUCGAGUCACGUAUGGAACG [G25C C61A C66U], the yeast fitness falls from 0.972 to ≤ 0.5.

First: GUUCCGUUGGCGUAAUGGUAACGCCUCUCCCUCCUAAGGACAAGAUUGCGGGUUCGAGUCCCGUAUGGAACG [G25C G41C C46U C66U]
Second: GUUCCGUUGGCGUAAUGGUAACGCCUCUCCCUCCUAAGGAGAAGACUGCGGGUUCGAGUCCCGUAUGGCACG [G25C C66U A69C]
The yeast fitness of the first is lower: ≤ 0.5 for the first, 0.685 for the second.

First: GUUCCGUUGGCGUAAUGGUAACGCCUCUCCCUCCUAACGAGAAGACUGCGGGUUCGAGUGCCGUACGGAACG [G25C G38C C60G]
Second: GUUCCGUUGGCGUAAUGGUAACGCCUCUCCCUCCUAAGGAGAAGACUGCAGGUUCGAGUCCCGUACGGAACG [G25C G50A]
The yeast fitness of the first is lower: 0.747 for the first, 1 for the second.

Compared with GUUCCGUUGGCGUAAUGGUAACGCCUCUCCCUCCUAAGGACAAGACUCCGGGUUCGAGUCCCGUACGGAACG [G25C G41C G48C], GUUCCGUUGGCGUAAUGGUAACGCCUCUCCCUCCUAAGGAGAAGACUGCGGAUUCGAGUCCCGUACGGAACG [G25C G52A] is higher in yeast fitness: ≤ 0.5 for the first, 0.748 for the second.

Compared with GUUCCGUUGGCGUAAUGGUAACGCCUCUCCCUCCUAAGGAGAAGACUGCGGGUUCGAGUGCCGUACGGAACG [G25C C60G], GUUCCGUUGGCGUAAUGGUAACGCCUCUCCCUCCUAAGGAGAACACUGUGGGUUCGAGUCCCGUACGGAACG [G25C G44C C49U] is lower in yeast fitness: 0.665 for the first, 0.505 for the second.

First: GUUCCGUUGGCGUAAUGGUAACGCCUCUCCCUCCUAAGGAGAAGACUGCGGGUUCGAGUCCCGUACAGAACG [G25C G67A]
Second: GUUCCGUUGGCGUAAUGGUAACGCCUCUCCCUCCUAAGGACUAGACUGAGGGUUCGAGUCCCGUACGGAACG [G25C G41C A42U C49A]
The yeast fitness of the first is higher: 1.01 for the first, ≤ 0.5 for the second.

First: GUUCCGUUGGCGUAAUGGUAACGCCUCUCCCUCCUAAGGACAAGACUGCGGGUUCGAGUCCCGUACGGAACG [G25C G41C]
Second: GUUCCGUUGGCGUAAUGGUAACGCCUCUCCCUCCUAAGCAGAACACUGUGGGUUCGAGUUCCGUACGCAACG [G25C G39C G44C C49U C60U G68C]
The yeast fitness of the first is higher: 0.625 for the first, ≤ 0.5 for the second.

Compared with GUUCCGUUGGCGUAAUGGUAACGCCUCUCCCUCCUAAGGACAAGACUGCGGGUUCGAGUCCCGUACGGACCG [G25C G41C A70C], GUUCCGUUGGCGUAAUGGUAACGCCUCUCCCUCCUAAGGAGAAGACUGUGGGUUCGAGUCCCAUACGGAACG [G25C C49U G63A] is higher in yeast fitness: 0.559 for the first, 0.83 for the second.

GUUCCGUUGGCGUAAUGGUAACGCCUCUCCCUCCUAAGGAGAAGACUACGGGUUCGAGUCCCAUACGGGACG [G25C G48A G63A A69G] and GUUCCGUUGGCGUAAUGGUAACGCCUCUCCCUCCUAAGGAGAAGACUGUGAGUUCGAGUCCCGUCCGGCACG [G25C C49U G51A A65C A69C] cannot be ordered by yeast fitness: ≤ 0.5 for the first, ≤ 0.5 for the second.
